{
  "source": "ChEMBL document CHEMBL1909617",
  "about": "“Bioactive dammarane-type saponins from Operculina turpethum” (J Nat Prod, 2011)",
  "key": {"[1]": {"assay": "Cytoprotective activity in human embryo L02 cells assessed as inhibition of D-galactosamine-induced cytotoxicity at 6.25 ug/ml treated for 1 hr prior to D-galactosamine challenge measured after 48 hrs by MTT assay relative to control", "assay_type": "functional", "summary_of_the_method": "(§1)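 L-02 human embryo liver cells in RPMI-1640 with 10% heat-inactivated FBS, penicillin, streptomycin, L-glutamine; seeded 2 × 10^4 cells/mL, grown 24 h at 37 °C, 5% CO2. Fresh medium with compound (diluted from 1 mg/mL DMSO stock) for 1 h, then 5 mM D-GalN for 48 h. MTT read at 570 nm; inhibition (%) = (OD compound − OD GalN control)/(OD blank − OD control) × 100; n = 3, mean ± SD.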"}, "[2]": {"assay": "Cytotoxicity against human embryo L02 cells assessed as cell viability after 48 hrs by MTT assay", "assay_type": "cell-based", "conditions": "read-out: MTD", "summary_of_the_method": "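Human embryo liver L-02 cells in RPMI-1640 with 10% heat-inactivated FBS, penicillin, streptomycin and L-glutamine, seeded at 2 × 10^4 cell/mL and grown 24 h at 37 C, 5% CO2. Medium replaced by serial dilutions of compound (from 1 mg/mL DMSO stock), 48 h exposure. MTT added for 4 h, formazan dissolved in DMSO, OD 570 nm. Viability = OD(compound)/OD(control) × 100; maximum nontoxic concentration derived.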"}, "[3]": {"assay": "Cytoprotective activity in human embryo L02 cells assessed as inhibition of D-galactosamine-induced cytotoxicity at 12.5 ug/ml treated for 1 hr prior to D-galactosamine challenge measured after 48 hrs by MTT assay relative to control", "assay_type": "functional", "summary_of_the_method": "as §1"}, "[4]": {"assay": "Cytoprotective activity in human embryo L02 cells assessed as inhibition of D-galactosamine-induced cytotoxicity at 3.13 ug/ml treated for 1 hr prior to D-galactosamine challenge measured after 48 hrs by MTT assay relative to control", "assay_type": "functional", "summary_of_the_method": "as §1"}, "[5]": {"assay": "Cytoprotective activity in human embryo L02 cells assessed as inhibition of D-galactosamine-induced cytotoxicity at 1.56 ug/ml treated for 1 hr prior to D-galactosamine challenge measured after 48 hrs by MTT assay relative to control", "assay_type": "functional", "summary_of_the_method": "as §1"}},
  "data": [
    {"molecule": "CC(C)(O)[C@@H]1CC[C@@](C)([C@H]2[C@H](O)C[C@]3(C)[C@@H]2CC[C@@H]2[C@@]4(C)CC[C@H](O[C@@H]5O[C@H](CO)[C@@H](O)[C@H](O)[C@H]5O[C@@H]5O[C@H](CO)[C@@H](O)[C@H](O)[C@H]5O)C(C)(C)[C@@H]4CC[C@]23C)O1", "note": "[OPERCULINOSIDE C]", "values": [
      {"measurement": "inhibition at 6.25 µg/mL", "setting": "[1]", "result": 69.5, "unit": "%"},
      {"measurement": "MNTC at 48 h", "setting": "[2]", "result": 50, "unit": "µg/mL"},
      {"measurement": "inhibition at 12.5 µg/mL", "setting": "[3]", "result": 44.1, "unit": "%"},
      {"measurement": "inhibition at 3.13 µg/mL", "setting": "[4]", "result": 16.7, "unit": "%"}
    ]},
    {"molecule": "CC(C)[C@]1(CO)CC[C@@](C)([C@H]2[C@H](O)C[C@]3(C)[C@@H]2CC[C@@H]2[C@@]4(C)CC[C@H](O[C@@H]5O[C@H](CO)[C@@H](O)[C@H](O)[C@H]5O[C@@H]5O[C@H](CO)[C@@H](O)[C@H](O)[C@H]5O)C(C)(C)[C@@H]4CC[C@]23C)O1", "note": "[OPERCULINOSIDE A]", "values": [
      {"measurement": "inhibition at 6.25 µg/mL", "setting": "[1]", "result": -14.7, "unit": "%"},
      {"measurement": "MNTC at 48 h", "setting": "[2]", "result": 12.5, "unit": "µg/mL"},
      {"measurement": "inhibition at 12.5 µg/mL", "setting": "[3]", "result": 46.7, "unit": "%"},
      {"measurement": "inhibition at 3.13 µg/mL", "setting": "[4]", "result": -22.8, "unit": "%"}
    ]},
    {"molecule": "CC(C)(O[C@@H]1O[C@H](CO)[C@@H](O)[C@H](O)[C@H]1O)[C@@H]1CC[C@@](C)([C@H]2[C@H](O)C[C@]3(C)[C@@H]2CC[C@@H]2[C@@]4(C)CC[C@H](O[C@@H]5O[C@H](CO)[C@@H](O)[C@H](O)[C@H]5O[C@@H]5O[C@H](CO)[C@@H](O)[C@H](O)[C@H]5O)C(C)(C)[C@@H]4CC[C@]23C)O1", "note": "[OPERCULINOSIDE D]", "values": [
      {"measurement": "inhibition at 6.25 µg/mL", "setting": "[1]", "result": 6.3, "unit": "%"},
      {"measurement": "MNTC at 48 h", "setting": "[2]", "result": 100, "unit": "µg/mL"},
      {"measurement": "inhibition at 12.5 µg/mL", "setting": "[3]", "result": 22.2, "unit": "%"},
      {"measurement": "inhibition at 3.13 µg/mL", "setting": "[4]", "result": 5.5, "unit": "%"}
    ]},
    {"molecule": "CC(C)[C@]1(CO[C@@H]2O[C@H](CO)[C@@H](O)[C@H](O)[C@H]2O)CC[C@@](C)([C@H]2[C@H](O)C[C@]3(C)[C@@H]2CC[C@@H]2[C@@]4(C)CC[C@H](O[C@@H]5O[C@H](CO)[C@@H](O)[C@H](O)[C@H]5O[C@@H]5O[C@H](CO)[C@@H](O)[C@H](O)[C@H]5O)C(C)(C)[C@@H]4CC[C@]23C)O1", "note": "[OPERCULINOSIDE B]", "values": [
      {"measurement": "inhibition at 6.25 µg/mL", "setting": "[1]", "result": 10.4, "unit": "%"},
      {"measurement": "MNTC at 48 h", "setting": "[2]", "result": 100, "unit": "µg/mL"},
      {"measurement": "inhibition at 12.5 µg/mL", "setting": "[3]", "result": -6.9, "unit": "%"},
      {"measurement": "inhibition at 3.13 µg/mL", "setting": "[4]", "result": 3.5, "unit": "%"}
    ]},
    {"molecule": "COc1cc(C2Oc3cc([C@H]4Oc5cc(O)cc(O)c5C(=O)[C@@H]4O)ccc3OC2CO)ccc1O", "note": "(stereo not given in full) [SILIBININ]", "values": [
      {"measurement": "inhibition at 6.25 µg/mL", "setting": "[1]", "result": 28.2, "unit": "%"},
      {"measurement": "MNTC at 48 h", "setting": "[2]", "result": 6.25, "unit": "µg/mL"},
      {"measurement": "inhibition at 3.13 µg/mL", "setting": "[4]", "result": 33.4, "unit": "%"},
      {"measurement": "inhibition at 1.56 µg/mL", "setting": "[5]", "result": 10.1, "unit": "%"}
    ]}
  ]
}
